Measurements reported in article PMC10238757 (Pharmacology Research & Perspectives, 2023).
Read-outs that look alike come from different tables or passages of the source. Marks after values point to notes of the source that are not given here.

Key:
[1] = test system: rats; test: Dose ranging and good laboratory practice toxicology studies in rats; type: in vivo
[2] = test system: HIV-1; conditions: cited from earlier work
[3] = test system: healthy participants; conditions: for Abdominal pain, n occurrences (% of cohort) / All-cause AEs Grade 2, n occurrences (% of cohort) / All-cause AEs Grade 3/4, n occurrences (% of cohort) / All-cause AEs, n occurrences (% of cohort) / Constipation, n occurrences (% of cohort) / Diarrhea, n occurrences (% of cohort) / Drug-related AEs Grade 2, n occurrences (% of cohort) / Drug-related AEs Grade 3/4, n occurrences (% of cohort) / Drug-related AEs, n occurrences (% of cohort) / Headache, n occurrences (% of cohort) / MDSD, n occurrences (% of cohort): N=6
[4] = test system: healthy participants; test: Safety and tolerability, relative bioavailability and food effect; type: in vivo, human
In short: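 AEs in healthy participants given oral test compound or placebo, recorded with grade and relation to treatment. Laboratory analyses, clinical parameters and suicidality were also monitored. Observation ran 360 h after dosing. Summaries were descriptive, with no formal statistics; parts 1–2 blinded and placebo-controlled, part 3 open-label.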

[5] = test system: dogs; test: Dose ranging and good laboratory practice toxicology studies in dogs; type: in vivo

C=C(C)[C@@H]1CC[C@]2(NCCN3CCS(=O)(=O)CC3)CC[C@]3(C)[C@H](CC[C@@H]4[C@@]5(C)CC=C(C6=CC[C@@](COc7ncccc7C#N)(C(=O)O)CC6)C(C)(C)[C@@H]5CC[C@]43C)[C@@H]12 [GSK'937]
8 (67): All-cause AEs, n occurrences (% of cohort) ([3]; SAD 640 mg)
2 (12): Headache, n occurrences (% of cohort) ([4]; 100 mg tablet fed, N=17)
7: participants reporting AEs, n of 17 ([4]; part 3 (41%))
2 (13): All-cause AEs, n occurrences (% of cohort) ([4]; 100 mg PiB fed, N=15) | All-cause AEs Grade 2, n occurrences (% of cohort) ([4]; 100 mg tablet fasted, N=15) | Headache, n occurrences (% of cohort) ([4]; 100 mg tablet fasted, N=15)
7 (40): All-cause AEs, n occurrences (% of cohort) ([4]; 100 mg tablet fasted, N=15)
No significant changes: changes in laboratory analyses, clinical parameters, or suicidality ([4]; part 3)
3 (12): All-cause AEs Grade 2, n occurrences (% of cohort) ([4]; 100 mg tablet fed, N=17)
5 (50): All-cause AEs, n occurrences (% of cohort) ([3]; SAD 30 mg)
low nanomolar: potency in vitro [2]
5 (33): All-cause AEs, n occurrences (% of cohort) ([3]; SAD 320 mg)
3 (17): All-cause AEs, n occurrences (% of cohort) ([3]; SAD 10 mg) | Drug-related AEs, n occurrences (% of cohort) ([3]; SAD 10 mg)
4 (67): MDSD, n occurrences (% of cohort) ([3]; SAD 640 mg)
10 mg/kg/day: no observed adverse effect level [1]
4 (50) ^f: All-cause AEs, n occurrences (% of cohort) ([3]; SAD 80 mg)
2 (17): All-cause AEs Grade 2, n occurrences (% of cohort) ([3]; SAD 640 mg) | Drug-related AEs Grade 2, n occurrences (% of cohort) ([3]; SAD 640 mg) | Drug-related AEs, n occurrences (% of cohort) ([3]; SAD 640 mg)
0: All-cause AEs Grade 2, n occurrences (% of cohort) ([3]; SAD 10 mg) | All-cause AEs Grade 3/4, n occurrences (% of cohort) ([3]; SAD 10 mg) | Constipation, n occurrences (% of cohort) ([3]; SAD 10 mg) | Diarrhea, n occurrences (% of cohort) ([3]; SAD 10 mg) | Drug-related AEs Grade 2, n occurrences (% of cohort) ([3]; SAD 10 mg) | Drug-related AEs Grade 3/4, n occurrences (% of cohort) ([3]; SAD 10 mg) | MDSD, n occurrences (% of cohort) ([3]; SAD 10 mg) | Abdominal pain, n occurrences (% of cohort) ([3]; SAD 30 mg) | All-cause AEs Grade 3/4, n occurrences (% of cohort) ([3]; SAD 30 mg) | Diarrhea, n occurrences (% of cohort) ([3]; SAD 30 mg) | Drug-related AEs Grade 3/4, n occurrences (% of cohort) ([3]; SAD 30 mg) | Headache, n occurrences (% of cohort) ([3]; SAD 30 mg) | Abdominal pain, n occurrences (% of cohort) ([3]; SAD 80 mg) | All-cause AEs Grade 2, n occurrences (% of cohort) ([3]; SAD 80 mg) | All-cause AEs Grade 3/4, n occurrences (% of cohort) ([3]; SAD 80 mg) | Constipation, n occurrences (% of cohort) ([3]; SAD 80 mg) | Diarrhea, n occurrences (% of cohort) ([3]; SAD 80 mg) | Drug-related AEs Grade 2, n occurrences (% of cohort) ([3]; SAD 80 mg) | Drug-related AEs Grade 3/4, n occurrences (% of cohort) ([3]; SAD 80 mg) | MDSD, n occurrences (% of cohort) ([3]; SAD 80 mg) | All-cause AEs Grade 3/4, n occurrences (% of cohort) ([3]; SAD 320 mg) | Constipation, n occurrences (% of cohort) ([3]; SAD 320 mg) | Drug-related AEs Grade 2, n occurrences (% of cohort) ([3]; SAD 320 mg) | Drug-related AEs Grade 3/4, n occurrences (% of cohort) ([3]; SAD 320 mg) | Headache, n occurrences (% of cohort) ([3]; SAD 320 mg) | MDSD, n occurrences (% of cohort) ([3]; SAD 320 mg) | All-cause AEs Grade 3/4, n occurrences (% of cohort) ([3]; SAD 640 mg) | Drug-related AEs Grade 3/4, n occurrences (% of cohort) ([3]; SAD 640 mg) | Headache, n occurrences (% of cohort) ([3]; SAD 640 mg) | Abdominal pain, n occurrences (% of cohort) ([3]; SAD 800 mg) | All-cause AEs Grade 3/4, n occurrences (% of cohort) ([3]; SAD 800 mg) | Constipation, n occurrences (% of cohort) ([3]; SAD 800 mg) | Drug-related AEs Grade 3/4, n occurrences (% of cohort) ([3]; SAD 800 mg) | Headache, n occurrences (% of cohort) ([3]; SAD 800 mg) | Abdominal pain, n occurrences (% of cohort) ([4]; 100 mg PiB fed, N=15) | All-cause AEs Grade 2, n occurrences (% of cohort) ([4]; 100 mg PiB fed, N=15) | All-cause AEs Grade 3/4, n occurrences (% of cohort) ([4]; 100 mg PiB fed, N=15) | Constipation, n occurrences (% of cohort) ([4]; 100 mg PiB fed, N=15) | Diarrhea, n occurrences (% of cohort) ([4]; 100 mg PiB fed, N=15) | Drug-related AEs Grade 2, n occurrences (% of cohort) ([4]; 100 mg PiB fed, N=15) | Drug-related AEs Grade 3/4, n occurrences (% of cohort) ([4]; 100 mg PiB fed, N=15) | Drug-related AEs, n occurrences (% of cohort) ([4]; 100 mg PiB fed, N=15) | Headache, n occurrences (% of cohort) ([4]; 100 mg PiB fed, N=15) | MDSD, n occurrences (% of cohort) ([4]; 100 mg PiB fed, N=15) | Abdominal pain, n occurrences (% of cohort) ([4]; 100 mg tablet fasted, N=15) | All-cause AEs Grade 3/4, n occurrences (% of cohort) ([4]; 100 mg tablet fasted, N=15) | Constipation, n occurrences (% of cohort) ([4]; 100 mg tablet fasted, N=15) | Diarrhea, n occurrences (% of cohort) ([4]; 100 mg tablet fasted, N=15) | Drug-related AEs Grade 2, n occurrences (% of cohort) ([4]; 100 mg tablet fasted, N=15) | Drug-related AEs Grade 3/4, n occurrences (% of cohort) ([4]; 100 mg tablet fasted, N=15) | Drug-related AEs, n occurrences (% of cohort) ([4]; 100 mg tablet fasted, N=15) | MDSD, n occurrences (% of cohort) ([4]; 100 mg tablet fasted, N=15) | Abdominal pain, n occurrences (% of cohort) ([4]; 100 mg tablet fed, N=17) | All-cause AEs Grade 3/4, n occurrences (% of cohort) ([4]; 100 mg tablet fed, N=17) | Constipation, n occurrences (% of cohort) ([4]; 100 mg tablet fed, N=17) | Diarrhea, n occurrences (% of cohort) ([4]; 100 mg tablet fed, N=17) | Drug-related AEs Grade 2, n occurrences (% of cohort) ([4]; 100 mg tablet fed, N=17) | Drug-related AEs Grade 3/4, n occurrences (% of cohort) ([4]; 100 mg tablet fed, N=17) | Drug-related AEs, n occurrences (% of cohort) ([4]; 100 mg tablet fed, N=17) | MDSD, n occurrences (% of cohort) ([4]; 100 mg tablet fed, N=17)
3 mg/kg: lowest observed adverse effect level [5]
None: AEs considered drug- or treatment-related ([4]; part 3)
1 (17): Abdominal pain, n occurrences (% of cohort) ([3]; SAD 10 mg) | Headache, n occurrences (% of cohort) ([3]; SAD 10 mg) | All-cause AEs Grade 2, n occurrences (% of cohort) ([3]; SAD 30 mg) | Drug-related AEs Grade 2, n occurrences (% of cohort) ([3]; SAD 30 mg) | Drug-related AEs, n occurrences (% of cohort) ([3]; SAD 30 mg) | MDSD, n occurrences (% of cohort) ([3]; SAD 30 mg) | Drug-related AEs, n occurrences (% of cohort) ([3]; SAD 80 mg) | Headache, n occurrences (% of cohort) ([3]; SAD 80 mg) | Abdominal pain, n occurrences (% of cohort) ([3]; SAD 320 mg) | All-cause AEs Grade 2, n occurrences (% of cohort) ([3]; SAD 320 mg) | Diarrhea, n occurrences (% of cohort) ([3]; SAD 320 mg) | Abdominal pain, n occurrences (% of cohort) ([3]; SAD 640 mg) | Constipation, n occurrences (% of cohort) ([3]; SAD 640 mg) | Diarrhea, n occurrences (% of cohort) ([3]; SAD 640 mg) | All-cause AEs Grade 2, n occurrences (% of cohort) ([3]; SAD 800 mg) | Drug-related AEs Grade 2, n occurrences (% of cohort) ([3]; SAD 800 mg) | MDSD, n occurrences (% of cohort) ([3]; SAD 800 mg)
2 (33): Constipation, n occurrences (% of cohort) ([3]; SAD 30 mg) | Diarrhea, n occurrences (% of cohort) ([3]; SAD 800 mg) | Drug-related AEs, n occurrences (% of cohort) ([3]; SAD 800 mg)
No deaths or SAEs occurred: deaths or SAEs ([3]; SAD) | deaths or SAEs ([4]; part 3)
4 (17): Drug-related AEs, n occurrences (% of cohort) ([3]; SAD 320 mg)
7 (24): All-cause AEs, n occurrences (% of cohort) ([4]; 100 mg tablet fed, N=17)
4 (33): All-cause AEs, n occurrences (% of cohort) ([3]; SAD 800 mg)
